In ChEMBL document CHEMBL3632499, “Synthesis and Antiproliferative Activity Evaluation of the Disulfide-Containing Cyclic Peptide Thiochondrilline C and Derivatives” (J Nat Prod, 2015):

Key:
PC-3 = experiment: Antiproliferative activity against human PC3 cells; assay type: functional
Summary of the method: (§1)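 Profiled in the National Cancer Institute 60 cancer cell line screen. Reported GI50 is the concentration giving 50% growth inhibition, TGI the concentration giving total growth inhibition, and LC50 the concentration giving 50% net cell killing. Values are averages ± SEM from two independent determinations.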

[1] = Antiproliferative activity against human BT549 cells; assay type: functional; summary of the method: as §1
[2] = Antiproliferative activity against human RPMI8226 cells; assay type: functional; summary of the method: as §1
MDA-MB-468 = experiment: Antiproliferative activity against human MDA-MB-468 cells; assay type: functional; summary of the method: as §1
UACC-257 = experiment: Antiproliferative activity against human UACC257 cells; assay type: functional
Summary of the method: (§2)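 Run in the National Cancer Institute 60 cancer cell line panel. Read-outs: GI50, the concentration causing 50% growth inhibition; TGI, the concentration causing total growth inhibition; LC50, the concentration causing 50% net cell killing. Values are averages ± SEM from two independent determinations.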

MCF7 = experiment: Antiproliferative activity against human MCF7 cells; assay type: functional; summary of the method: as §1
[3] = Antiproliferative activity against human SF539 cells; assay type: functional; summary of the method: as §1
UACC-62 = experiment: Antiproliferative activity against human UACC62 cells; assay type: functional; summary of the method: as §2
KM12 = experiment: Antiproliferative activity against human KM12 cells; assay type: functional; summary of the method: as §1
SR = experiment: Antiproliferative activity against human SR cells; assay type: functional; summary of the method: as §2
U-251 = experiment: Antiproliferative activity against human U251 cells; assay type: functional; summary of the method: as §2
HOP-62 = experiment: Antiproliferative activity against human HOP62 cells; assay type: functional; summary of the method: as §1
[4] = Antiproliferative activity against human COLO205 cells; assay type: functional; summary of the method: as §1
K562 = experiment: Antiproliferative activity against human K562 cells; assay type: functional; summary of the method: as §1
TK-10 = experiment: Antiproliferative activity against human TK10 cells; assay type: functional; summary of the method: as §2
[5] = Antiproliferative activity against human MOLT4 cells; assay type: functional; summary of the method: as §1
786-0 = experiment: Antiproliferative activity against human 786-0 cells; assay type: functional; summary of the method: as §1
SNB-19 = experiment: Antiproliferative activity against human SNB19 cells; assay type: functional; summary of the method: as §2
[6] = Half life in mouse plasma; assay type: ADME, cell-free
[7] = Apparent permeability of the compound from apical to basolateral side in human Caco2 cells; assay type: ADME, cell-based; conditions: Caco-2
IGROV-1 = experiment: Antiproliferative activity against human IGROV1 cells; assay type: functional; summary of the method: as §1
[8] = read-out: LC50 (the source's name)

C[C@H](NC(=O)[C@@H]1CSSC[C@@H](NC(=O)c2nc3ccccc3cc2O)C(=O)NCC(=O)N1C)c1ccccc1
GI50 (PC-3): 6.1 µM
TGI (PC-3): 13.5 µM
CC50 (PC-3; [8]): 30.3 µM
GI50 ([1]; BT-549): 6.9 µM
TGI ([1]; BT-549): 16.1 µM
CC50 ([1]; BT-549, read-out: LC50 (the source's name)): 37.6 µM
GI50 ([2]; RPMI-8226): 5.7 µM
TGI ([2]; RPMI-8226): 21.6 µM
CC50 ([2]; RPMI-8226, read-out: LC50 (the source's name)): > 50 µM
GI50 (MDA-MB-468): 6 µM
TGI (MDA-MB-468): 13.3 µM
CC50 (MDA-MB-468; [8]): 29.8 µM
GI50 (UACC-257): 8.3 µM
TGI (UACC-257): 27.8 µM
CC50 (UACC-257; [8]): > 50 µM
GI50 (MCF7): 0.9 µM
TGI (MCF7): 2.6 µM
CC50 (MCF7; [8]): 16.1 µM
GI50 ([3]; SF-539): 2 µM
TGI ([3]; SF-539): 9.4 µM
CC50 ([3]; SF-539, read-out: LC50 (the source's name)): 27.3 µM
GI50 (UACC-62): 5.7 µM
TGI (UACC-62): 13.3 µM
CC50 (UACC-62; [8]): 30.2 µM
GI50 (KM12): 0.6 µM
TGI (KM12): 8.6 µM
CC50 (KM12; [8]): 28.3 µM
GI50 (SR): 0.2 µM
TGI (SR): 1.2 µM
CC50 (SR; [8]): > 50 µM
GI50 (U-251): 2.5 µM
TGI (U-251): 7.7 µM
CC50 (U-251; [8]): 20.4 µM
GI50 (HOP-62): 12.2 µM
TGI (HOP-62): 21 µM
CC50 (HOP-62; [8]): 36.8 µM
GI50 ([4]; COLO 205): 1 µM
TGI ([4]; COLO 205): 2.3 µM
CC50 ([4]; COLO 205, read-out: LC50 (the source's name)): 7.2 µM
GI50 (K562): 0.7 µM
TGI (K562): 3.1 µM
CC50 (K562; [8]): > 50 µM
GI50 (TK-10): 8.1 µM
TGI (TK-10): 15.4 µM
CC50 (TK-10; [8]): 29.7 µM
GI50 ([5]; MOLT-4): 0.9 µM
TGI ([5]; MOLT-4): 3.3 µM
CC50 ([5]; MOLT-4, read-out: LC50 (the source's name)): > 50 µM
GI50 (786-0): 2.5 µM
TGI (786-0): 9.8 µM
CC50 (786-0; [8]): 33.5 µM
GI50 (SNB-19): 7.3 µM
TGI (SNB-19): 19.5 µM
CC50 (SNB-19; [8]): > 50 µM
half-life [6]: 4.9 h
Papp A→B [7]: 0.011 ×10⁻⁶ cm/s
GI50 (IGROV-1): 4 µM
